From paper PMC8108540 (Arteriosclerosis, thrombosis, and vascular biology, 2020)
Where a SMILES comes first, the peptide text is derived from it. The star is where a group is joined. Palmitoyl = CCCCCCCCCCCCCCCC(=O)*

Columns and labels:
platelet-rich plasma = experiment: Thrombin-induced clot retraction in PRP; assay type: cell-based, human; conditions: 10 or 30 μM inhibitor, 3 nmol/L thrombin, RT, 15 minutes to 4 hours
Method in brief: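 Citrated platelet-rich plasma adjusted to […] and diluted in PBS with red blood cells in glass tubes. CaCl2 added to a final 0.5 mmol/L. Pretreated with 10 or 30 μM test compound, P2Y12 inhibitor or vehicle. Clotting started with 3 or 10 nmol/L thrombin at room temperature. Clots photographed at 0, 5, 10, 15 and 30 min and at 1, 2 and 4 h.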

RASA3 = experiment: Thrombin-induced RASA3 membrane localization in human platelets; assay type: cell-based; conditions: GPR310 1 μM, AZD1283 10 μM, dual, or LY294002 10 μM, 3 nmol/L thrombin
Rap1 [1] = experiment: Thrombin-induced Rap1 activation in human platelets; assay type: cell-based; conditions: GPR310 3 μM, AZD1283 10 μM or dual; 3 nmol/L thrombin, 15 min, gel-purified platelets
GPR31 [2] = molecular target: T1, GPR31 (Homo sapiens, UniProt O00270); experiment: Cre-luciferase activation assay in GPR31-transfected CHO cells; assay type: cell-based; conditions: 6 hours
Method in brief: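 CHO cells cotransfected by lipofection with Cre-luciferase and GPR31 plasmids, 8 μg each. Cells plated and treated 6 h with 10 μM forskolin with or without 300 nmol/L 12(S)-HETE. Cells then lysed and luciferase activity read as relative light units.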
Target sequence in this assay (O00270 whole entry, species assumed): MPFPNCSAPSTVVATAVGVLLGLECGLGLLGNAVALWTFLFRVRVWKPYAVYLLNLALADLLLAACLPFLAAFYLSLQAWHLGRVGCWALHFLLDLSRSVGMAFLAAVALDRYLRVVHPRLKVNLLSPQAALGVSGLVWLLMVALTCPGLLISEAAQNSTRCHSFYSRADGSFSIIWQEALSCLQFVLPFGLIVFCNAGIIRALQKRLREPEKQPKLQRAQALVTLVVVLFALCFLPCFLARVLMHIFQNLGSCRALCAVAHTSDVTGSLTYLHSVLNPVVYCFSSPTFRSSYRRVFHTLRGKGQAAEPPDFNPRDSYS

GPR31 [3] = molecular target: T1, GPR31; experiment: 12; assay type: cell-based; conditions: 10 and 20 μM 12(S)-HETE, fura-2-labeled GPR31/CHO cells
Method in brief: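 Human GPR31 transiently transfected into CHO cells. Cells labelled with fura-2 and challenged with 12(S)-HETE; Ca2+ flux followed over time.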
Target sequence in this assay (O00270 whole entry, species assumed): as above

GPR31 [4] = molecular target: T1, GPR31; experiment: 12; assay type: cell-based; conditions: 100 nmol/L 12(S)-HETE, human platelets, signal at 15 to 120 minutes
Method in brief: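 Gel-purified human platelets pretreated with test compound at graded levels, then activated with 12(S)-HETE. Lysis on ice for 10 min in Tris-HCl pH 7.5 buffer with NP-40, DTT and protease inhibitors, then cleared at 14 000 g. Rap1-GTP pulled down with RalGDS-RBD agarose, 60 min at 4 °C. Detected by 15% SDS-PAGE and anti-Rap1 immunoblot; lysate aliquots used for total Rap1. IC50 from dose response.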
Target sequence in this assay (O00270 whole entry): as the sequence (O00270 whole entry, species assumed) above

human platelets [5] = experiment: Platelet aggregation by 12; assay type: cell-based; conditions: 5, 10 and 20 μmol/L 12(S)-HETE, human PRP
p38 MAPK phosphorylation = experiment: Immunoblot of 12; assay type: cell-based, human
Method in brief: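 Gel-purified human platelets incubated in an aggregometer at 37 °C with 12(S)-HETE, with or without 1 or 3 μM test compound, for various times. Solubilised in SDS-PAGE sample buffer and run on 10% SDS-PAGE at equal protein. Immunoblotted for phospho-p38 (Thr180/Tyr182).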

human platelets [6] = experiment: 12; assay type: cell-based; conditions: 10 μM 12(S)-HETE, fura-2-labeled human platelets
Method in brief: (§1)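 Gel-purified platelets loaded with 2.5 μM fura-2/AM, 30 min at 37 °C. Emission recorded at 510 nm with dual excitation at 340/380 nm. For line 6, platelets preincubated with test compound or vehicle before AYPGKF.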

human platelets [7] = experiment: Collagen-mediated human platelet aggregation; assay type: cell-based; conditions: 10 μg/mL collagen; 3 μmol/L GPR310 or 30 μmol/L ML355; P<0.001
PAR1 [8] = experiment: PAR1; assay type: cell-based, human
PAR4 [9] = experiment: PAR4; assay type: cell-based, human; conditions: 30 μmol/L ML355, 2 min preincubation, 160 μmol/L AYPGKF, aggregation at 15 min
[10] = Pharmacokinetics of sc injected pepducin in mouse plasma; assay type: in vivo; conditions: CD-1, mouse, 10 mg/kg
Method in brief: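 CD-1 mice given 10 mg/kg test compound subcutaneously in 10% DMSO. Vena cava blood drawn into heparin at 5, 15 and 30 min and 1, 4, 5, 14 and 24 h. Pepducin extracted from plasma and quantified by LC-MS to obtain peak level and terminal elimination.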

mouse platelets [11] = experiment: Ex vivo platelet aggregation after sc dosing; assay type: in vivo; conditions: mice, 10 mg/kg sc, 4 h; AYPGKF 100 μmol/L or thrombin 10 nmol/L
pAKT, pERK = experiment: Immunoblot of thrombin-induced Akt and ERK phosphorylation in human platelets; assay type: cell-based; conditions: 1 μM GPR310, 3 nmol/L thrombin, 15 min
Method in brief: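 Gel-purified human platelets pretreated with or without 1 μM test compound, then stimulated with 3 nmol/L thrombin for 15 min. Equal protein resolved on 10% SDS-PAGE and immunoblotted for phospho-AKT and phospho-ERK, with β-actin as loading control.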

Tail bleeding time = assay type: in vivo, mouse; conditions: mice, 4 hours after 5 and 10 mg/kg sc, n=10
Method in brief: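 Mice anaesthetised 4 h after subcutaneous test compound or vehicle and kept on a 37 °C homeothermic blanket. Tail transected 5 mm from the tip and immersed at once in 37 °C saline. Time to cessation recorded; cessation counted only once bleeding had stopped for 1 min.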

CXCR4 = CXCR4 (Homo sapiens, UniProt P61073); experiment: Calcium flux in human neutrophils, SDF1α; assay type: cell-based; conditions: GPR310 6 μM, 100 nmol/L SDF1α
Chain of CXCR4 (P61073 whole entry): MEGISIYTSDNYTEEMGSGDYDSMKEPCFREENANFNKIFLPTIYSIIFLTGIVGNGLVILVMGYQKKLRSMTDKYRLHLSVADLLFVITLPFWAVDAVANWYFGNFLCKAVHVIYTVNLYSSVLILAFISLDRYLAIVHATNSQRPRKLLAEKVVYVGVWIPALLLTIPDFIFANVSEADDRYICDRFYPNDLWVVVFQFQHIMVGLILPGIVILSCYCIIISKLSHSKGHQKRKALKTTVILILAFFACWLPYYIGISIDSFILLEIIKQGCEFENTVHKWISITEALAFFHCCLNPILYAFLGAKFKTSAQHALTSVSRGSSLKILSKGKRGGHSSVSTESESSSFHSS

PAR2 = molecular target: T2, PAR2 (Homo sapiens, UniProt P55085); experiment: Calcium flux, recombinant PAR2, SLIGRL; assay type: cell-based; conditions: GPR310 6 μM; 100 μM SLIGRL
T2 sequence (P55085 26-397): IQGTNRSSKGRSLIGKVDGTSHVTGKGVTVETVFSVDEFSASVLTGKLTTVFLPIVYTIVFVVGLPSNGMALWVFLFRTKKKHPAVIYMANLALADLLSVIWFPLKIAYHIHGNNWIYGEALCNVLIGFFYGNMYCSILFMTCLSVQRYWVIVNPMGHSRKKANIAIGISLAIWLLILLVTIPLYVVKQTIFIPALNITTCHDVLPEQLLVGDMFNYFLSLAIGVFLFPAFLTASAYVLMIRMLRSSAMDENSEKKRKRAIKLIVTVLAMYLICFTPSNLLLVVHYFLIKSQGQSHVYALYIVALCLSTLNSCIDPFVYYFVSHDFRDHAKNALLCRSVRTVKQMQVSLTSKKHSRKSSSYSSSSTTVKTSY

PAR1 [12] = molecular target: T3, PAR1 (Homo sapiens, UniProt P25116); experiment: Calcium flux in HEK293 recombinant system, SFLLRN; assay type: cell-based; conditions: GPR310 6 μM, 100 μM SFLLRN
T3 sequence (P25116 22-425): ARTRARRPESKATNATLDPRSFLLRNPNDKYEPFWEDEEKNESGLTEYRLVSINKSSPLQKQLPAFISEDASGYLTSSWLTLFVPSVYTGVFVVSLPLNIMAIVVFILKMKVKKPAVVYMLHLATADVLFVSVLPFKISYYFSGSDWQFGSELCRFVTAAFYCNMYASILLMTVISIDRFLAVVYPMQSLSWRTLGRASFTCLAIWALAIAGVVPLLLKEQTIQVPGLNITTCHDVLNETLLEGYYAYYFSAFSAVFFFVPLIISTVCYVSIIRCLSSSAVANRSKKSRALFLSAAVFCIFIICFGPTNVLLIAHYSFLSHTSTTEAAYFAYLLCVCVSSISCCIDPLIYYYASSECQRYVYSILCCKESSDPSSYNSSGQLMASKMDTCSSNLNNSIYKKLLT

Rap1 [13] = experiment: AYPGKF; assay type: cell-based; conditions: human platelets, peak shifted from 5 to 15 minutes
PAR4 [14] = experiment: AYPGKF-mediated calcium flux in human platelets; assay type: cell-based; conditions: 3 μM GPR310, 160 μM AYPGKF, fura-2-labeled human platelets
Method in brief: as §1

ADP receptors = experiment: Calcium flux, ADP; assay type: cell-based, human; conditions: GPR310 6 μM; 20 μM ADP
IL-8 receptor CXCR1/2 = experiment: Calcium flux in human neutrophils, IL-8; assay type: cell-based; conditions: GPR310 6 μM, 50 nmol/L IL-8
mouse platelets [15] = experiment: AYPGKF-induced aggregation and ATP release in mouse PRP; assay type: cell-based; conditions: 30 μM GPR310 spiked, 100 μM AYPGKF
Method in brief: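 Mouse platelet-rich plasma spiked with test compound, then stimulated with 100 μM AYPGKF. Run at 37 °C with stirring at 900 rpm in a lumi-aggregometer. Aggregation and dense-granule ATP release recorded together; ATP detected with luciferin/luciferase reagent and calibrated against an ATP standard.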

SMILES: CCOC(=O)c1cc(C#N)c(N2CCC(C(=O)NS(=O)(=O)Cc3ccccc3)CC2)nc1C [AZD1283, reference compound]
- clot retraction time vs vehicle (platelet-rich plasma): longer clot retraction times
- suppression of thrombin-induced RASA3 appearance in plasma membrane (RASA3): complete suppression
- inhibition of thrombin-induced Rap1 activation (Rap1 [1]): partially suppressed

SMILES: C=C[C@@]1(C)CC(=O)[C@]2(O)[C@@]3(C)[C@@H](O)CCC(C)(C)[C@@H]3[C@H](O)[C@H](OC(C)=O)[C@@]2(C)O1 [forskolin]
- induction of cAMP-responsive element-luciferase reporter (GPR31 [2]; CHO-K1 cells expressing GPR31 and Cre-luciferase, 10 μM forskolin): 10 fold

SMILES: CCCCC/C=C\C[C@H](O)/C=C/C=C\C/C=C\CCCC(=O)O [12(S)-HETE]
- calcium mobilization (GPR31 [3]): low but detectable calcium transients
- Rap1-GTP activation (GPR31 [4]): strongly activated
- activation of platelet aggregation (human platelets [5]): failed to effectively activate platelet aggregation
- p38 MAPK phosphorylation activation (p38 MAPK phosphorylation; 100 nmol/L 12(S)-HETE, 15 minutes, human platelets): rapidly (15 minutes) activated
- inhibition of AC (adenylyl cyclase) activity (GPR31 [2]; 300 nmol/L 12(S)-HETE with 10 μM forskolin, not observed in Cre-luci controls): significant inhibition
- calcium flux (human platelets [6]): negligible

SMILES: COc1cccc(CNc2ccc(S(=O)(=O)Nc3nc4ccccc4s3)cc2)c1O [ML355, reference compound]
- inhibition of collagen-mediated platelet aggregation (human platelets [7]): to a similar extent
- inhibition of PAR1-mediated platelet aggregation (PAR1 [8]; 30 μmol/L ML355, 3 μmol/L SFLLRN): considerable inhibition
- inhibition of PAR1-mediated platelet aggregation (PAR1 [8]; 30 μmol/L ML355, 10 μmol/L SFLLRN): but not 10 μmol/L SFLLRN
- inhibition of PAR4-mediated platelet aggregation (PAR4 [9]): inhibition

SMILES: CCCCCCCCCCCCCCCC(=O)N[C@@H](CCCNC(=N)N)C(=O)N[C@@H](C)C(=O)N[C@@H](CC(C)C)C(=O)N[C@@H](CCC(N)=O)C(=O)N[C@@H](CCCCN)C(=O)N[C@@H](CCCNC(=N)N)C(=O)N[C@@H](CC(C)C)C(=O)N[C@@H](CCCNC(=N)N)C(=O)N[C@@H](CCC(=O)O)C(=O)N1CCC[C@H]1C(=O)N[C@@H](CCC(=O)O)C(=O)N[C@@H](CCCCN)C(=O)N[C@@H](CCC(N)=O)C(=O)N1CCC[C@H]1C(=O)N[C@@H](CCCCN)C(=O)N[C@@H](CC(C)C)C(=O)N[C@@H](CCC(N)=O)C(=O)N[C@@H](CCCNC(=N)N)C(=O)N[C@@H](C)C(=O)N[C@@H](CCC(N)=O)C(=O)N[C@@H](C)C(N)=O [GPR310] (Palmitoyl-RALQKRLREPEKQPKLQRAQA-NH2; C-terminus assumed)
- Tmax [10]: 1 h
- level at time molar at 4 h [10]: 3500 nM
- level at time molar at 14 h [10]: 10 nM
- ex vivo antiplatelet effect at high agonist concentration (mouse platelets [11]): reversed
- inhibition of thrombin-induced Akt phosphorylation (pAKT, pERK): attenuated
- inhibition of thrombin-mediated ERK activation (pAKT, pERK): inhibited
- clot retraction time vs vehicle (platelet-rich plasma): longer clot retraction times
- inhibition of collagen-mediated platelet aggregation (human platelets [7]): almost completely inhibited
- tail bleeding time vs vehicle control (Tail bleeding time): no difference
- inhibition of calcium flux (CXCR4) (CXCR4): did not inhibit
- inhibition of recombinant PAR2 calcium flux (PAR2): no detected inhibition
- inhibition of PAR1 calcium flux (PAR1 [12]): minimal inhibition
- inhibition of 12(S)-HETE-induced p38 MAPK phosphorylation (p38 MAPK phosphorylation; 1 to 3 μM GPR310, human platelets): completely attenuated
- inhibition of AYPGKF-induced Rap1-GTP signal (Rap1 [13]): significantly attenuated
- suppression of AYPGKF-mediated Ca2+ response (PAR4 [14]): 80%
- inhibition of calcium flux (ADP receptors) (ADP receptors): did not inhibit
- inhibition of calcium flux (CXCR1/2) (IL-8 receptor CXCR1/2): did not inhibit
- suppression of thrombin-induced RASA3 appearance in plasma membrane (RASA3): complete suppression
- inhibition of thrombin-induced Rap1 activation (Rap1 [1]): partially suppressed
- inhibition of PAR1-mediated platelet aggregation (PAR1 [8]; 10 μmol/L GPR310, 3 μM SFLLRN, gel-purified human platelets): significant inhibition
- inhibition of PAR1-mediated platelet aggregation (PAR1 [8]; 10 μmol/L GPR310, 10 μmol/L SFLLRN, gel-purified human platelets): no significant effect
- inhibition of ATP release, mouse PRP (mouse platelets [15]): inhibited
- inhibition of platelet aggregation, mouse PRP (mouse platelets [15]): inhibited
